Assay results reported in ChEMBL document CHEMBL1128250, “Structure-activity studies of 2,3,4,4a,5,9b-hexahydroindeno[1,2-c]pyridines as antispermatogenic agents for male contraception” (1995).
Where “and” joins values, the source holds several entries; their conditions need not be identical. Equal values may be shown once.

What was measured:
Mus musculus [1] = experiment: Effect on left testes body weight single oral dose of 10 mg/kg was given and the change after 3 hr of dosing was observed.; format: functional, Testis
Outline: (§1)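 Male CD-1 outbred Swiss albino mice, single oral gavage in acetate buffer pH 5 (10 mL/kg), 3, 10 or 30 mg/kg, plus vehicle control. Killed on day 1, 3 or 14 after dosing (times are days, not hours). Testes removed, right and left weighed separately, sectioned for histology and scored on a 0–6 spermatogenic index. Body weight change recorded. Mean ± SEM, n = 5; p < 0.05 versus control.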

Mus musculus [2] = experiment: Tested for its effect on mouse testes weight 3 days after single oral dose (1 mg/kg); format: functional, Testis
Outline: (§2)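 CD-1 outbred Swiss albino male mice, 5 per dose, single gavage on day 0 at 10 mL/kg. Vehicle was 0.15 M acetate buffer pH 5, ethanol/Tween-20/water (3:7:90), or 1% Tween-20 in water. CO2 euthanasia 72 h later. Testes weighed and histologically scored (spermatogenic index 0–6). Values are % reduction versus the assay's vehicle control. Positive control was 30 mg/kg of the parent compound. Significance by Dunnett's one-tailed t-test, p < 0.05.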

Mus musculus [3] = experiment: Tested for its effect on spermatogenic index 3 days after single oral dose (90 mg/kg); format: functional; outline: as §2
Mus musculus [4] = experiment: tested for its effect on testes weight 3 days after single sub cutaneous dose (10 mg/kg); format: functional, Testis
Outline: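 CD-1 male mice, 5/dose, injected subcutaneously once (10 mL/kg) on day 0 in ethanol/Tween-20/water (3:7:90); vehicle and positive controls included. Killed by CO2 after 72 h; testes weighed and sectioned, with histology scored as a 0–6 spermatogenic index. Both read-outs given as % reduction from control; Dunnett's one-tailed t-test.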

Mus musculus [5] = experiment: Effect on left testes body weight single oral dose of 3 mg/kg was given and the change after 14 hr of dosing was observed.; format: functional, Testis; outline: as §1
Mus musculus [6] = experiment: Effect on change in body weight single oral dose of 10 mg/kg was given and the change after 14 hr of dosing was observed.; format: functional; outline: as §1
Mus musculus [7] = experiment: Tested for its effect on testes weight 3 days after single oral dose (90 mg/kg); format: functional, Testis; outline: as §2
Mus musculus [8] = experiment: Effect on spermatogenic index single oral dose of 3 mg/kg was given and the change after 1 hr of dosing was observed.; format: functional; outline: as §1
Mus musculus [9] = experiment: Effect on spermatogenic index single oral dose of 30 mg/kg was given and the change after 14 hr of dosing was observed; format: functional; outline: as §1
Mus musculus [10] = experiment: Effect on right testes weight single oral dose of 30 mg/kg was given and the change after 3 hr of dosing was observed.; format: functional, Testis; outline: as §1
Mus musculus [11] = experiment: Tested for its effect on mouse testes weight 3 days after single sub cutaneous dose (30 mg/kg); format: functional, Testis
Outline: (§3)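 CD-1 outbred Swiss albino male mice, 5 per dose, single subcutaneous injection on day 0 at 10 mL/kg in ethanol/Tween-20/water (3:7:90). Killed 72 h later. Testes weighed and scored for spermatogenic index (0–6). Results are % reduction versus vehicle control. Each assay included a 30 mg/kg positive control. Dunnett's one-tailed t-test, p < 0.05. Oral versus sc route compared by ANOVA.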

Mus musculus [12] = experiment: Effect on right testes weight single oral dose of 10 mg/kg was given and the change after 3 hr of dosing was observed.; format: functional, Testis; outline: as §1
Mus musculus [13] = experiment: Effect on right testes weight single oral dose of 10 mg/kg was given and the change after 1 hr of dosing was observed.; format: functional, Testis; outline: as §1
Mus musculus [14] = experiment: Tested for its effect on spermatogenic index 3 days after single sub cutaneous dose (10 mg/kg); format: functional
Outline: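 Single subcutaneous injection, 10 mL/kg, to male CD-1 mice (5 per dose) in ethanol/Tween-20/water (3:7:90, v/v/v) on day 0. Mice were killed at 72 h; testes were weighed and histology scored for spermatogenic index (0–6). Results are % reduction from the vehicle control, with a 30 mg/kg positive control group. Dunnett's one-tailed t-test.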

Mus musculus [15] = experiment: Tested for its effect on spermatogenic index 3 days after single oral dose (30 mg/kg),; format: functional; outline: as §2
Mus musculus [16] = experiment: Tested for its effect on spermatogenic index 3 days after single oral dose (1 mg/kg),; format: functional; outline: as §2
Mus musculus [17] = experiment: Effect on spermatogenic index single oral dose of 30 mg/kg was given and the change after 3 hr of dosing was observed.; format: functional; outline: as §1
Mus musculus [18] = experiment: Effect on spermatogenic index single oral dose of 3 mg/kg was given and the change after 3 hr of dosing was observed.; format: functional; outline: as §1
Mus musculus [19] = experiment: tested for its effect on mouse testes weight 3 days after single oral dose (3 mg/kg); format: functional, Testis
Outline: (§4)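 Male CD-1 (ICR)BR outbred Swiss albino mice, 5/dose, given one oral gavage dose (10 mL/kg) on day 0 in 0.15 M acetate buffer pH 5, ethanol/Tween-20/water (3:7:90), or 1% Tween-20 in water; vehicle and positive-control groups in each assay. Killed by CO2 72 h later; testes weighed. Expressed as % reduction versus vehicle control; Dunnett's one-tailed t-test.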

Mus musculus [20] = experiment: Tested for its effect on testes weight 3 days after single sub cutaneous dose (10 mg/kg); format: functional, Testis; outline: as §3
Mus musculus [21] = experiment: Effect on left testes body weight a single oral dose of 3 mg/kg was given and the change after 1 h of dosing was observed.; format: functional, Testis; outline: as §1
Mus musculus [22] = experiment: tested for its effect on mouse testes weight 3 days after single oral dose (1 mg/kg); format: functional, Testis; outline: as §4
Mus musculus [23] = experiment: tested for its effect on spermatogenic index 3 days after single oral dose (30 mg/kg); format: functional
Outline: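 Male CD-1 (ICR)BR outbred Swiss albino mice, 5/dose, single oral gavage dose (10 mL/kg) on day 0 in acetate buffer pH 5 or Tween-20-based vehicle; killed 72 h later. Testis cross-sections scored histologically on a 0–6 spermatogenic index (Sertoli only to >100 late spermatids/tubule). Reported as % reduction versus vehicle control; Dunnett's one-tailed t-test.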

Mus musculus [24] = experiment: Effect on spermatogenic index single oral dose of 30 mg/kg was given and the change after 1 hr of dosing was observed.; format: functional; outline: as §1
Mus musculus [25] = experiment: Tested for its effect on mouse testes weight 3 days after single sub cutaneous dose (5 mg/kg); format: functional, Testis; outline: as §3
Mus musculus [26] = experiment: Effect on right spermatogenic index single oral dose of 10 mg/kg was given and the change after 3 hr of dosing was observed.; format: functional; outline: as §1
Mus musculus [27] = experiment: Tested for its effect on mouse testes weight 3 days after single oral dose (10 mg/kg); format: functional, Testis; outline: as §2
Mus musculus [28] = experiment: Tested for its effect on spermatogenic index 3 days after single oral dose (10 mg/kg); format: functional
Outline: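 Male CD-1 (ICR) mice, 7 weeks old on arrival, 5 per dose, single gavage of 10 mL/kg on day 0. Vehicle was 0.15 M acetate buffer pH 5, ethanol/Tween-20/water 3:7:90, or 1% Tween-20. Mice were killed with CO2 at 72 h and testes weighed and scored for spermatogenic index (0–6 scale). Results are % reduction versus the vehicle control. Dunnett's one-tailed t-test.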

Mus musculus [29] = experiment: Effect on right testes weight single oral dose of 30 mg/kg was given and the change after 1 hr of dosing was observed; format: functional, Testis; outline: as §1
Mus musculus [30] = experiment: Tested for its effect on spermatogenic index 3 days after single oral dose (30 mg/kg); format: functional; outline: as §2
Mus musculus [31] = experiment: Tested for its effect on mouse testes weight 3 days after single oral dose (30 mg/kg); format: functional, Testis; outline: as §2
Mus musculus [32] = experiment: Effect on left testes body weight single oral dose of 3 mg/kg was given and the change after 3 hr of dosing was observed.; format: functional, Testis; outline: as §1
Mus musculus [33] = experiment: Effect on right testes weight single oral dose of 30 mg/kg was given and the change after 14 hr of dosing was observed.; format: functional, Testis; outline: as §1

CCN1CC[C@H]2[C@H](c3ccc(C)cc3)c3cc(C)ccc3[C@H]2C1.Cl
Testes weight (Mus musculus [1]): 107.8 mg
Reduction (Mus musculus [2]): 11%
Reduction (Mus musculus [3]): -9%
Reduction (Mus musculus [4]): 12%
Testes weight (Mus musculus [5]): 119.3 mg
Change in body weight (Mus musculus [6]): 3.18 g
Reduction (Mus musculus [7]): 4%
Spermatogenic index (Mus musculus [8]): 6
Spermatogenic index (Mus musculus [9]): 1.7
Testes weight (Mus musculus [10]): 81 mg
Reduction (Mus musculus [11]): 14%
Spermatogenic index (Mus musculus [12]): 5.1
Testes weight (Mus musculus [12]): 112.3 mg
Spermatogenic index (Mus musculus [13]): 4
Testes weight (Mus musculus [13]): 88.2 mg
Reduction (Mus musculus [14]): 0% and 10%
Reduction (Mus musculus [15]): 9%
Reduction (Mus musculus [16]): 7%
Spermatogenic index (Mus musculus [17]): 3
Spermatogenic index (Mus musculus [18]): 5.8
Reduction (Mus musculus [19]): 13%
Reduction (Mus musculus [20]): -11%
Testes weight (Mus musculus [21]): 96.9 mg
Reduction (Mus musculus [22]): 25%
Reduction (Mus musculus [23]): 62%
Spermatogenic index (Mus musculus [24]): 4.4
Reduction (Mus musculus [25]): 5%
Spermatogenic index (Mus musculus [26]): 3.5
Reduction (Mus musculus [27]): 10%
Reduction (Mus musculus [28]): 31%
Testes weight (Mus musculus [29]): 93.9 mg
Reduction (Mus musculus [30]): 50% and 39%
Reduction (Mus musculus [31]): 24%
Testes weight (Mus musculus [32]): 106.1 mg
Testes weight (Mus musculus [33]): 49.4 mg and 47.1 mg
